Source: paper PMC6534466 (European journal of pharmacology, 2019)
Like-named read-outs stand apart in the source and are kept apart here.

Columns and labels:
cannabinoid CB2 receptor [1] = molecular target: T1, cannabinoid CB2 receptor (Homo sapiens, UniProt P34972); conditions: read-out: Ki, cannabinoid CB2 receptor, ref Huffman et al., cited from earlier work
cannabinoid CB1 receptor = cannabinoid CB1 receptor (Homo sapiens, UniProt P21554); conditions: read-out: Ki, cannabinoid CB1 receptor, ref Huffman et al., cited from earlier work
Sequence of cannabinoid CB1 receptor (P21554 whole entry): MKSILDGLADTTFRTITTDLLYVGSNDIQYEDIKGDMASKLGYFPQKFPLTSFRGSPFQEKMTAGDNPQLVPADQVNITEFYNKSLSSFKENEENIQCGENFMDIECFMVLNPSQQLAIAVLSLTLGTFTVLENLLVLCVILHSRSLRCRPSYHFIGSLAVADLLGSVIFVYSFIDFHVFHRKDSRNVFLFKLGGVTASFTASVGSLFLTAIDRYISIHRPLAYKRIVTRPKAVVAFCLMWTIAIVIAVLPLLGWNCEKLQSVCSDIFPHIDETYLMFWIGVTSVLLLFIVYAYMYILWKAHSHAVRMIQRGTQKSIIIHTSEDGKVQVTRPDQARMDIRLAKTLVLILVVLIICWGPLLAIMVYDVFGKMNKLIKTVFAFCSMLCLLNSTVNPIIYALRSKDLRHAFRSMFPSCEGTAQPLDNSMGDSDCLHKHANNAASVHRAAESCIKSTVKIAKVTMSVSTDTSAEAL

cannabinoid CB2 receptor [2] = molecular target: T1, cannabinoid CB2 receptor; assay: Radioligand competition binding with [3H]CP55,940, CB2
cannabinoid CB2 receptor [3] = molecular target: T1, cannabinoid CB2 receptor; assay: [35S]GTPγS binding stimulation; type: biochemical
[4] = tested on: ERK1/2 phosphorylation (cannabinoid CB2 receptor-induced); assay: ERK1/2 phosphorylation immunoblot in CB2-transfected HEK293 cells; type: cell-based; conditions: 1.0 μM compound, 5 min; for ERK1/2 phosphorylation in the presence of PTX: 10 ng/ml PTX pretreatment 16 h; for ERK1/2 phosphorylation, fold increase above vehicle: without PTX
Procedure, shortened: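 HEK293 cells were transfected with CB2 DNA by Lipofectamine 2000, then pretreated 24 h later in DMEM with or without 10 ng/ml pertussis toxin for 16 h. They were exposed 5 min at 37°C to 1.0 µM test compound; vehicle was DMSO on CB2-transfected cells. Lysates were immunoblotted for phospho-p44/42 and phospho-MEK with chemiluminescent detection. Statistics: one-way ANOVA with Tukey test.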

cannabinoid CB2 receptor [5] = molecular target: T1, cannabinoid CB2 receptor; conditions: read-out: EC50, cAMP accumulation screen; prior screen; ref Ogawa et al., 2017; cited from earlier work
Jurkat cells = assay: Jurkat cell proliferation; type: cell-based, human; conditions: 72 h; for Cell proliferation inhibition: Jurkat cells, relative to DMSO
Procedure, shortened: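 Jurkat cells (T-lymphoblastic leukaemia, endogenous CB2) at passage 4–12 were grown in RPMI 1640 with 10% FBS and 1% antibiotic-antimycotic at 37°C and 5% CO2. Cells were plated at 10^5 cells/ml and given test compound in RPMI (DMSO vehicle) for 70 h. CellTiter 96 AQueous One was then added for 2 h and A490 read. Percent inhibition was taken relative to DMSO. Triplicate; mean ± S.E.M.; one-way ANOVA with Tukey.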

[6] = Homo sapiens, Jurkat, read-out: Cell proliferation inhibition

T1 sequence (P34972 whole entry): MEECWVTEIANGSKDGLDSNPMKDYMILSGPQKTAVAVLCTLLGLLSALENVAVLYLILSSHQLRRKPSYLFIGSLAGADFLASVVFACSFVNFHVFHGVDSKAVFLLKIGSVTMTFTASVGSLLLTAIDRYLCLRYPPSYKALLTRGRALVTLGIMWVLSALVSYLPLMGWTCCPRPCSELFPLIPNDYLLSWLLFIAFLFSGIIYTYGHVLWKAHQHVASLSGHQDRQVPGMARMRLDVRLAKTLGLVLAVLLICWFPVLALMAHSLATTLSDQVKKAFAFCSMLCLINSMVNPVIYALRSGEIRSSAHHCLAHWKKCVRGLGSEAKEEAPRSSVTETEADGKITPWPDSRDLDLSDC

SMILES | Ki (cannabinoid CB2 receptor [2]) [nM] | EC50 (cannabinoid CB2 receptor [3]) [nM] | ERK1/2 phosphorylation in the presence of PTX [4] | ERK1/2 phosphorylation, fold increase above vehicle [4] | EC50 (cannabinoid CB2 receptor [5]) [nM] | also measured
CCCCCCC(C)(C)c1ccc2c(c1)OC(C)(C)[C@@H]1CC=C(CO)C[C@@H]21 [JWH-051] | – | – | – | – | – | Ki (cannabinoid CB2 receptor [1]; 1996): 0.032 nM; Ki (cannabinoid CB1 receptor; 1996): 1.2 nM
CCC(C(=O)Nc1sc2c(c1C(N)=O)CCCCCC2)c1ccccc1 (centres unmarked) [ABK7, 2-(2-phenylbutanamido)-4,5,6,7,8,9-hexahydrocycloocta[b]thiophene-3-carboxamide] | 317 ± 117 | 31 ± 14 | prevented by the addition of PTX | induce ERK1/2 phosphorylation | 32 | –
CCCC(C)(C)c1ccc2c(c1)OC(C)(C)[C@@H]1CC=C(C)C[C@@H]21 [JWH-133] | – | – | – | – | – | Ki (cannabinoid CB2 receptor [1]; 1999): 3.4 nM; Ki (cannabinoid CB1 receptor; 1999): 677 nM
CCOC(=O)c1ccccc1NC(=O)CN(c1cccc(C)c1C)S(=O)(=O)c1ccccc1 [ABK5, ethyl 2-(2-(N-(2,3-dimethylphenyl)phenylsulfonamido)acetamido)benzoate] | – | – | prevented by the addition of PTX | induce ERK1/2 phosphorylation | – | inhibition at 0.1 µM (Jurkat cells; [6]): 15 ± 2%; inhibition at 10 µM (Jurkat cells; [6]): 20 ± 1%
CCCCCCC(C)(C)c1ccc([C@@H]2C[C@H](O)CC[C@H]2CCCO)c(O)c1 [CP55,940, reference compound] | – | – | – | – | – | Cell proliferation inhibition (Jurkat cells; 0.1 μM): 7±3%; Cell proliferation inhibition (Jurkat cells; 10 μM): 26±8%
COC(=O)c1ccccc1NC(=O)CN(c1ccccc1OC)S(=O)(=O)c1ccc(C)cc1 [ABK6, benzoic acid, 2-[[2-[(2-methoxyphenyl)[(4-methylphenyl)sulfonyl]amino]acetyl]amino]-, methyl ester] | 102 ± 7 | 13 ± 4 | prevented by the addition of PTX | induce ERK1/2 phosphorylation | 2 | –
